Assay [1] deals with T1, Gastrin/cholecystokinin type B receptor (Homo sapiens) (UniProt P32239).
T1 sequence (whole entry): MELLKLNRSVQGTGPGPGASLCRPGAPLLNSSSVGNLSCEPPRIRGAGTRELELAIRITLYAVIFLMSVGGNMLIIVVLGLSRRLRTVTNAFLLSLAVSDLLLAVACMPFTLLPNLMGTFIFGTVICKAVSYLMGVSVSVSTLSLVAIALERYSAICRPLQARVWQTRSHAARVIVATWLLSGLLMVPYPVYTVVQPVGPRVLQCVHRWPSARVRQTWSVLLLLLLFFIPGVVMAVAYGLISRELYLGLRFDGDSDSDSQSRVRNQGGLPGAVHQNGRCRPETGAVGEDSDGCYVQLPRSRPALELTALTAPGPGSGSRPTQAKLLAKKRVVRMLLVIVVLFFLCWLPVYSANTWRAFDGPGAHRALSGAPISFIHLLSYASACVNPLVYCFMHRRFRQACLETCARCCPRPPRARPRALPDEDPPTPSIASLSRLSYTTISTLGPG
The assay is described as follows: Binding affinity to CCK2 receptor expressed in CHO cells assessed per mg of protein. Type of assay: cell-based. The method in brief:
(§1)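 Membranes came from CHO-K1 cells stably expressing CCK2 receptor alone or with MOP receptor. They were incubated with 125I-D-Tyr-Gly-[(Nle28,31)CCK-26-33] (1-5 pM) plus increasing unlabeled ligand for 90 min at room temperature in KRH, pH 7.4, with 0.2% BSA and soybean trypsin inhibitor. Nonspecific binding was set with 1 μM CCK. Bound ligand was filtered and gamma counted; Ki and Bmax (pmol/mg protein) were taken from LIGAND analysis. Mean±S.E.M., 3-5 experiments.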

The target of assay [2] is T1, Gastrin/cholecystokinin type B receptor (Homo sapiens). The experiment in a line: Binding affinity to CCK2R-MOPR coexpressed in CHO cells assessed per mg of protein by [125I] CCK-26-33 displacement assay. Type of assay: cell-based. In outline:
as §1

For assay [3], the target named is T2, Gastrin/cholecystokinin type B receptor (Homo sapiens, UniProt P32239).
T2 sequence (P32239 whole entry): T1 sequence (whole entry)
The experiment in a line: Activity at CCK2R-MOPR coexpressed in CHO cells co-transfected with delta-6-Galphaqi4-myr assessed as intracellular calcium release by FLIPR. Type of assay: functional, cell-based. In outline: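 CHO cells stably expressing CCK2R were grown to 90% confluence, then transiently co-transfected by lipofectamine with MOPR and chimeric Gqi4-myr constructs. After 24 h they were seeded into 96-well plates and used the next day. Ca2+ mobilization was read with a FLIPR calcium kit on a FlexStation3, giving EC50 (nM); number of runs in parentheses.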

Assay [4] has as its target T2, Gastrin/cholecystokinin type B receptor. The experiment in a line: Displacement of [125I]CCK-26-33 from CCK2 receptor expressed in CHO cells. Type of assay: cell-based. The method in brief:
(§2)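 CHO-K1 cell lines stably expressing CCK2 receptor alone or with MOP receptor; receptor-enriched membranes from density gradient centrifugation. (1-5 pM) and increasing concentrations of unlabeled ligand, 90 min, room temperature, KRH pH 7.4 with 0.2% BSA and soybean trypsin inhibitor. Filtration, gamma counting; nonsaturable binding with 1 μM CCK. Ki from LIGAND analysis; 3-5 independent experiments.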
For orientation: Displacement assays read how much labelled ligand stays bound in the presence of the test substance.

In assay [5] the target is T3, Mu-type opioid receptor (Homo sapiens, UniProt P35372). The assay is described as follows: Displacement of [3H]DAMGO from mu opioid receptor expressed in CHO cells. The assay is classed as cell-based. In outline:
(§3)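 Membranes came from CHO cells stably expressing MOP receptor alone or with CCK2 receptor. They were incubated with [3H]DAMGO (0.4 nM) plus increasing unlabeled ligand for 2 h at room temperature in KRH, pH 7.4, with 0.2% BSA and soybean trypsin inhibitor. Nonspecific binding was set with 1 μM DAMGO. Samples were filtered on PEI-soaked GF/C and scintillation counted; Ki and Bmax (pmol/mg protein) came from LIGAND analysis. Mean±S.E.M., 3-5 experiments.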

The target in assay [6] is T3, Mu-type opioid receptor. The experiment in a line: Binding affinity to mu opioid receptor expressed in CHO cells assessed per mg of protein. The assay is classed as cell-based. In outline: as §3
For assay [7], the target named is T2, Gastrin/cholecystokinin type B receptor. The experiment in a line: Displacement of [125I]CCK-26-33 from CCK2R-MOPR coexpressed in CHO cells. Type of assay: cell-based. In outline:
as §2

Assay [8] relates to Mus musculus. The assay is described as follows: Antinociceptive activity in icv dosed ICR mouse by tail flick assay. The assay is classed as functional. In outline: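 Male ICR mice (17-25 g) received i.c.v. injections (5 μL, under 1% DMSO) while conscious. Radiant-heat tail flick was measured at peak time from a 10-60 min time course, expressed as %MPE. At least three groups of 8-10 mice per dose-response, each mouse used once. ED50 (pmol/mouse) with 95% CI came from nonlinear regression.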

The subject of assay [9] is Mus musculus. The experiment in a line: Antinociceptive activity in icv dosed ICR mouse after 24 hrs by tail flick assay. The assay is classed as functional. In outline:
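24 h tolerance in male ICR mice: the day-1 ED80 i.c.v. dose (5 μL, under 1% DMSO) was given again 24 h later to the same mouse, after confirming antinociception had returned to baseline. Radiant-heat tail flick was read at peak time (10-20 min) and expressed as %MPE.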
On the technique in general: In hot-plate and tail-flick tests a longer latency is read as antinociception.

T3 sequence (P35372 whole entry): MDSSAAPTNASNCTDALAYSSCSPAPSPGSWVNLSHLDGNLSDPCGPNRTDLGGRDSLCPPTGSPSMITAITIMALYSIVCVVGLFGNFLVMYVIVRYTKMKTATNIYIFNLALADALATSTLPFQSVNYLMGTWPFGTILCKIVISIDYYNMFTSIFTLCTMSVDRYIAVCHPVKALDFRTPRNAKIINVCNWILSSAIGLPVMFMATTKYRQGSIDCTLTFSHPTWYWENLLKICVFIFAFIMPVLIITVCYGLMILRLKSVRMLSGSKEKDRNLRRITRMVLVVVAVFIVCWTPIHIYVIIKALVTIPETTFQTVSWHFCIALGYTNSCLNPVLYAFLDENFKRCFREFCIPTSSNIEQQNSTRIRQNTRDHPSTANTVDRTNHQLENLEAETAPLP

For orientation: EC50 means the concentration at which the effect is half-maximal. Turning to `CNC(=O)COCC(=O)NCCCCCCNC(=O)COCC(=O)NCCOc1cccc(NC(=O)N[C@@H]2N=C(c3ccccc3)c3ccccc3N(C)C2=O)c1`, the Bmax was determined as 16 pmol in [1] and 9.5 pmol in assay [2]. In addition, in [3], the EC50 is < 10000 nM.

Turning to `Cc1cccc(NC(=O)N[C@@H]2N=C(c3ccccc3)c3ccccc3N(C)C2=O)c1`, the results for the Bmax in [1] and in [2] were 14.4 pmol and 9.1 pmol, respectively.

In the case of `CN1C(=O)[C@H](NC(=O)Nc2cccc(OCCNC(=O)COCC(=O)NNC(=O)COCC(=O)N[C@H]3CC[C@@]4(O)[C@H]5Cc6cc(O)cc7c6[C@@]4(CCN5C)[C@H]3O7)c2)N=C(c2ccccc2)c2ccccc21`, the Ki in assay [4] was 356 nM; in [5] (read-out: Ki) it was 8.3 nM; in assay [7], 57 nM. The Bmax in assay [1] came out at 16 pmol; in [6], 9.8 pmol; in assay [2], 9.5 pmol. Moreover, the figures for the ED50 in assay [8] and in assay [9] were 47.41 pmol and 84.45 pmol, respectively.

Molecule `CNC(=O)COCC(=O)NCCCCNC(=O)COCC(=O)N[C@H]1CC[C@@]2(O)[C@H]3Cc4cc(O)cc5c4[C@@]2(CCN3C)[C@H]1O5` came in with a Ki in assay [5] (cho) of 29.8. For the same molecule, in assay [6], the Bmax was 9.3 pmol. Besides, the EC50 in assay [3] was 572 nM. Moreover, the values for the ED50 in assay [8] and in assay [9] were 51.93 pmol and 40.74 pmol, respectively.

As to `CN1C(=O)[C@H](NC(=O)Nc2cccc(OCCNC(=O)COCC(=O)NCCCCCCNC(=O)COCC(=O)N[C@H]3CC[C@@]4(O)[C@H]5Cc6cc(O)cc7c6[C@@]4(CCN5C)[C@H]3O7)c2)N=C(c2ccccc2)c2ccccc21`, the Ki stood at 260 nM in [4], 29.4 nM in assay [5] (read-out: Ki) and 77 nM in assay [7]. In addition, the Bmax was 18.5 pmol in [1], 7.4 pmol in assay [6] and 10.9 pmol in [2]. Also, the values for the ED50 in assay [8] and in assay [9] were 2020 pmol and 64.33 pmol, respectively.

As to `CN1C(=O)[C@H](NC(=O)Nc2cccc(OCCNC(=O)COCC(=O)NCCNC(=O)COCC(=O)N[C@H]3CC[C@@]4(O)[C@H]5Cc6cc(O)cc7c6[C@@]4(CCN5C)[C@H]3O7)c2)N=C(c2ccccc2)c2ccccc21`, the Ki is 71 nM in [4], 5.7 nM in [5] (read-out: Ki) and 33 nM in assay [7]. For the same molecule, the figures for the Bmax in assay [1], in [6] and in [2] were 10.3 pmol, 7.7 pmol and 12.4 pmol, respectively. For the same molecule, the EC50 in [3] worked out at 119 nM. In addition, the values for the ED50 in assay [8] and in assay [9] were 390 pmol and 71.29 pmol, respectively.

As for `CN1C(=O)[C@H](NC(=O)Nc2cccc(OCCNC(=O)COCC(=O)N[C@H]3CC[C@@]4(O)[C@H]5Cc6cc(O)cc7c6[C@@]4(CCN5C)[C@H]3O7)c2)N=C(c2ccccc2)c2ccccc21`, the Ki in [4] is 223 nM; in assay [5] (read-out: Ki) it was 24.1 nM; in assay [7], 210 nM. In addition, the Bmax came out at 14 pmol in assay [1], 12.4 pmol in assay [6] and 9.3 pmol in assay [2]. The ED50 is 3036 pmol in assay [8] and 57.31 pmol in assay [9].

`C[C@@H](NC(=O)[C@@H](N)Cc1ccc(O)cc1)C(=O)NCC(=O)N(C)[C@@H](Cc1ccccc1)C(=O)NCCO` [DAMGO] returned a Bmax in assay [6] of 9.2 pmol. In addition, the EC50 in assay [3] worked out at 2.66 nM.
